The record followed here is ChEMBL document CHEMBL1133105, “Antimalarial, antitrypanosomal, and antileishmanial activities and cytotoxicity of bis(9-amino-6-chloro-2-methoxyacridines): influence of the linker” (J Med Chem, 2000).

One may read the IC50 as the concentration that gives 50% inhibition. Low readings indicate greater potency in that assay, high ones weaker potency in that assay.

The first assay relates to MRC5. Kind of assay: Cytotoxicity on MRC-5 cells at 3.13 uM. Conditions: Homo sapiens. The format is functional. The method, boiled down:
(§1)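 MRC-5 human diploid embryonic lung cells seeded at 5 000/well, washed after 24 h, then given 2-fold drug dilutions (25, 12.5, 6.25, 3.13 µM) in RPMI + 5% FCS, final DMSO below 0.5%. Incubated 7 days at 37 °C, 5% CO2. MTT colorimetric read-out, scored as % reduction of absorbance at 540 nm versus untreated controls.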
`COc1ccc2nc3cc(Cl)ccc3c(NCCCN(CCCNc3c4ccc(Cl)cc4nc4ccc(OC)cc34)C(=O)C(COC(C)=O)NC(=O)OC(C)(C)C)c2c1` (centres undefined) showed a cytotoxicity at 3.13 µM of 20%.
On the same count and under the same terms, next, `COc1ccc2nc3cc(Cl)ccc3c(NCCCN(CCCNc3c4ccc(Cl)cc4nc4ccc(OC)cc34)C(=O)C(C)N)c2c1` (centres undefined): 20%.

In another assay the test system is MRC5. The experiment in a line: Cytotoxicity on MRC-5 cells at 25 uM. The format is functional. Conditions: Homo sapiens. The method, boiled down: as §1
Compound `COc1ccc2nc3cc(Cl)ccc3c(NCCCN(CCCNc3c4ccc(Cl)cc4nc4ccc(OC)cc34)C(=O)C(COC(C)=O)NC(=O)OC(C)(C)C)c2c1` (centres undefined) returned a cytotoxicity at 25 µM of 100%.
Compound `COc1ccc2nc3cc(Cl)ccc3c(NCCCN(CCCNc3c4ccc(Cl)cc4nc4ccc(OC)cc34)C(=O)C(C)N)c2c1` (centres undefined) gave a cytotoxicity at 25 µM of 100%.

A further assay relates to Trypanosoma brucei. Kind of assay: Percentage of activity against Trypanosoma brucei at 6.25 uM. The format is functional.
Conditions: not given
The method, boiled down: (§2)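 Bloodstream-form T. brucei in HMI-9 medium, 10 000 parasites/well, exposed to 12.5, 6.25, 3.13 and 1.56 µM drug for 4 days. Read-out is % inhibition of parasite multiplication. Macrophage toxicity judged on mouse primary peritoneal macrophages.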
In the case of `COc1ccc2nc3cc(Cl)ccc3c(NCCCN(CCCNc3c4ccc(Cl)cc4nc4ccc(OC)cc34)C(=O)C(COC(C)=O)NC(=O)OC(C)(C)C)c2c1` (centres undefined), the “Inhibition of parasite multiplication” value is reported as 100%.
Consider `COc1ccc2nc3cc(Cl)ccc3c(NCCCN(CCCNc3c4ccc(Cl)cc4nc4ccc(OC)cc34)C(=O)C(C)N)c2c1` (centres undefined), for which the “Inhibition of parasite multiplication” value is on record as 100%.

The next assay concerns MRC5. The experiment in a line: Cytotoxicity on MRC-5 cells at 12.5 uM. Format: functional. Conditions: Homo sapiens. Put shortly:
as §1
Compound `COc1ccc2nc3cc(Cl)ccc3c(NCCCN(CCCNc3c4ccc(Cl)cc4nc4ccc(OC)cc34)C(=O)C(COC(C)=O)NC(=O)OC(C)(C)C)c2c1` (centres undefined) displayed a cytotoxicity at 12.5 µM of 90%.
The same measure, in the same setting: next, `COc1ccc2nc3cc(Cl)ccc3c(NCCCN(CCCNc3c4ccc(Cl)cc4nc4ccc(OC)cc34)C(=O)C(C)N)c2c1` (centres undefined): 100%.

Another assay has as its system Trypanosoma cruzi. Kind of assay: Percentage of activity against Trypanosoma cruzi at 1.56 uM. The format is functional.
Conditions: not given
Put shortly:
(§3)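 Mouse peritoneal macrophages, 30 000/well, infected after 24 h with about 100 000 T. cruzi trypomastigotes per well plus 2-fold drug dilutions (12.5–1.56 µM). Incubated 4 days at 37 °C, 5% CO2. Methanol-fixed, Giemsa-stained and scored microscopically as % reduction of total parasite load (free trypomastigotes plus intracellular amastigotes) versus untreated controls.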
`COc1ccc2nc3cc(Cl)ccc3c(NCCCN(CCCNc3c4ccc(Cl)cc4nc4ccc(OC)cc34)C(=O)C(COC(C)=O)NC(=O)OC(C)(C)C)c2c1` (centres undefined) showed a Parasite load reduction of 0%.
Same read-out and setting: next, `COc1ccc2nc3cc(Cl)ccc3c(NCCCN(CCCNc3c4ccc(Cl)cc4nc4ccc(OC)cc34)C(=O)C(C)N)c2c1` (centres undefined): 0%.

In another assay the test system is Leishmania infantum. The experiment in a line: Percentage of activity against Leishmania infantum at 1.56 uM. The format is functional.
Conditions: not given
Put shortly: (§4)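 Starch-stimulated mouse peritoneal macrophages, 30 000/well, infected after 24 h with spleen-derived L. infantum amastigotes (10:1) together with 2-fold drug dilutions (12.5–1.56 µM). Incubated 7 days at 37 °C, 5% CO2. Wright-stained slides scored microscopically as % reduction of total parasite load or of infected macrophages. Uninfected treated cultures judged microscopically for macrophage toxicity.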
As to `COc1ccc2nc3cc(Cl)ccc3c(NCCCN(CCCNc3c4ccc(Cl)cc4nc4ccc(OC)cc34)C(=O)C(COC(C)=O)NC(=O)OC(C)(C)C)c2c1` (centres undefined), the “Antileishmanial activity (% reduction of parasite load)” value is given as 0%.
On the same count and under the same terms, the figure for `COc1ccc2nc3cc(Cl)ccc3c(NCCCN(CCCNc3c4ccc(Cl)cc4nc4ccc(OC)cc34)C(=O)C(C)N)c2c1` (centres undefined) is 0%.

Another assay has as its system Trypanosoma cruzi. Kind of assay: Percentage of activity against Trypanosoma cruzi at 12.5 uM. The format is functional.
Conditions: not given
The method, boiled down:
as §3
Turning to `COc1ccc2nc3cc(Cl)ccc3c(NCCCN(CCCNc3c4ccc(Cl)cc4nc4ccc(OC)cc34)C(=O)C(COC(C)=O)NC(=O)OC(C)(C)C)c2c1` (centres undefined), the “T. cruzi parasite load reduction” value amounted to 70%.
On the same count and under the same terms, the figure for `COc1ccc2nc3cc(Cl)ccc3c(NCCCN(CCCNc3c4ccc(Cl)cc4nc4ccc(OC)cc34)C(=O)C(C)N)c2c1` (centres undefined) is 0%.

A further assay relates to Trypanosoma brucei. The experiment in a line: Percentage of activity against Trypanosoma brucei at 12.5 uM. The format is functional.
Conditions: not given
The method, boiled down: as §2
On to `COc1ccc2nc3cc(Cl)ccc3c(NCCCN(CCCNc3c4ccc(Cl)cc4nc4ccc(OC)cc34)C(=O)C(COC(C)=O)NC(=O)OC(C)(C)C)c2c1` (centres undefined), for which the “Inhibition of parasite multiplication” value is 100%.
Same read-out and setting: next, `COc1ccc2nc3cc(Cl)ccc3c(NCCCN(CCCNc3c4ccc(Cl)cc4nc4ccc(OC)cc34)C(=O)C(C)N)c2c1` (centres undefined): 100%.

In another assay the test system is Leishmania infantum. The experiment in a line: Percentage of activity against Leishmania infantum 6.25 uM. The format is functional.
Conditions: not given
Put shortly: as §4
For the compound `COc1ccc2nc3cc(Cl)ccc3c(NCCCN(CCCNc3c4ccc(Cl)cc4nc4ccc(OC)cc34)C(=O)C(COC(C)=O)NC(=O)OC(C)(C)C)c2c1` (centres undefined), the “Antileishmanial activity (% reduction of parasite load)” value is listed as 80%.
Same read-out and setting: next, `COc1ccc2nc3cc(Cl)ccc3c(NCCCN(CCCNc3c4ccc(Cl)cc4nc4ccc(OC)cc34)C(=O)C(C)N)c2c1` (centres undefined): 0%.

The subject of the next assay is MRC5. The experiment in a line: Cytotoxicity on MRC-5 cells at 6.25 uM. Format: functional. Conditions: Homo sapiens. The method, boiled down:
as §1
`COc1ccc2nc3cc(Cl)ccc3c(NCCCN(CCCNc3c4ccc(Cl)cc4nc4ccc(OC)cc34)C(=O)C(COC(C)=O)NC(=O)OC(C)(C)C)c2c1` (centres undefined): the cytotoxicity at 6.25 µM turned out to be 40%.
On the same count and under the same terms, next, `COc1ccc2nc3cc(Cl)ccc3c(NCCCN(CCCNc3c4ccc(Cl)cc4nc4ccc(OC)cc34)C(=O)C(C)N)c2c1` (centres undefined): 40%.

Another assay deals with Trypanosoma brucei. The experiment in a line: Percentage of activity against Trypanosoma brucei at 1.56 uM.
Conditions: not given
Format: functional. Put shortly: as §2
Consider `COc1ccc2nc3cc(Cl)ccc3c(NCCCN(CCCNc3c4ccc(Cl)cc4nc4ccc(OC)cc34)C(=O)C(COC(C)=O)NC(=O)OC(C)(C)C)c2c1` (centres undefined), for which the “Percent inhibition of parasite multiplication” value is 100%.
On the same count and under the same terms, next, `COc1ccc2nc3cc(Cl)ccc3c(NCCCN(CCCNc3c4ccc(Cl)cc4nc4ccc(OC)cc34)C(=O)C(C)N)c2c1` (centres undefined): 100%.

Another assay has as its system Plasmodium falciparum. Kind of assay: In vitro sensitivity for Plasmodium falciparum FcB1R. The format is functional, organism-based.
Conditions: not given
The method, boiled down:
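Asynchronous P. falciparum cultures in human erythrocytes (0.5% parasitemia, 1% haematocrit) exposed to serially diluted drug for 24 h at 37 °C. [3H]hypoxanthine (0.5 µCi/well) then added for a further 24 h. Uptake compared with drug-free controls on the same plate. IC50 taken from the concentration–response curve, averaged over independent experiments. DMSO ≤0.1%.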
As for `COc1ccc2nc3cc(Cl)ccc3c(NCCCN(CCCNc3c4ccc(Cl)cc4nc4ccc(OC)cc34)C(=O)C(COC(C)=O)NC(=O)OC(C)(C)C)c2c1` (centres undefined), the IC50 came out at 63 nM.
Still for that read-out and setting: the figure for `COc1ccc2nc3cc(Cl)ccc3c(NCCCN(CCCNc3c4ccc(Cl)cc4nc4ccc(OC)cc34)C(=O)C(C)N)c2c1` (centres undefined) is more than 500 nM.

The subject of another assay is Leishmania infantum. Kind of assay: In Vitro evaluation for the percentage of activity towards Leishmania infantum at 12.5 uM Concentration.
Conditions: not given
The format is functional. The method, boiled down:
as §4
`COc1ccc2nc3cc(Cl)ccc3c(NCCCN(CCCNc3c4ccc(Cl)cc4nc4ccc(OC)cc34)C(=O)C(COC(C)=O)NC(=O)OC(C)(C)C)c2c1` (centres undefined): the “Percent inhibition of Leishmania infantum” value was 90%.
Turning to `COc1ccc2nc3cc(Cl)ccc3c(NCCCN(CCCNc3c4ccc(Cl)cc4nc4ccc(OC)cc34)C(=O)C(C)N)c2c1` (centres undefined), the “Percent inhibition of Leishmania infantum” value came to 0%.

A further assay relates to Trypanosoma cruzi. Kind of assay: Percentage of activity against Trypanosoma cruzi at 6.25 uM Concentration. The format is functional.
Conditions: not given
Put shortly: as §3
On to `COc1ccc2nc3cc(Cl)ccc3c(NCCCN(CCCNc3c4ccc(Cl)cc4nc4ccc(OC)cc34)C(=O)C(COC(C)=O)NC(=O)OC(C)(C)C)c2c1` (centres undefined), for which the “Reduction of T. cruzi parasite load” value was found to be 40%.
Same read-out and setting: next, `COc1ccc2nc3cc(Cl)ccc3c(NCCCN(CCCNc3c4ccc(Cl)cc4nc4ccc(OC)cc34)C(=O)C(C)N)c2c1` (centres undefined): 0%.

A further assay has as its system Trypanosoma cruzi. The experiment in a line: Percentage of activity against Trypanosoma cruzi at 3.13 uM. The format is functional.
Conditions: not given
Put shortly: as §3
For `COc1ccc2nc3cc(Cl)ccc3c(NCCCN(CCCNc3c4ccc(Cl)cc4nc4ccc(OC)cc34)C(=O)C(COC(C)=O)NC(=O)OC(C)(C)C)c2c1` (centres undefined), the “Reduction of T. cruzi parasite load” value is 0%.
The same measure, in the same setting: next, `COc1ccc2nc3cc(Cl)ccc3c(NCCCN(CCCNc3c4ccc(Cl)cc4nc4ccc(OC)cc34)C(=O)C(C)N)c2c1` (centres undefined): 0%.

For another assay, the system named is Trypanosoma brucei. The experiment in a line: Percentage of activity against Trypanosoma brucei at 3.13 uM. The format is functional.
Conditions: not given
Put shortly:
as §2
`COc1ccc2nc3cc(Cl)ccc3c(NCCCN(CCCNc3c4ccc(Cl)cc4nc4ccc(OC)cc34)C(=O)C(COC(C)=O)NC(=O)OC(C)(C)C)c2c1` (centres undefined) came in with a Parasite growth inhibition of 100%.
In turn, `COc1ccc2nc3cc(Cl)ccc3c(NCCCN(CCCNc3c4ccc(Cl)cc4nc4ccc(OC)cc34)C(=O)C(C)N)c2c1` (centres undefined) displayed a Parasite growth inhibition of 100%.

For a further assay, the system named is Leishmania infantum. Kind of assay: Percentage of activity against Leishmania infantum at 3.13 uM. Format: functional.
Conditions: not given
Put shortly:
as §4
As to `COc1ccc2nc3cc(Cl)ccc3c(NCCCN(CCCNc3c4ccc(Cl)cc4nc4ccc(OC)cc34)C(=O)C(COC(C)=O)NC(=O)OC(C)(C)C)c2c1` (centres undefined), the “Percent antileishmanial activity (reduction of parasite load)” value worked out at 60%.
Same read-out and setting: the figure for `COc1ccc2nc3cc(Cl)ccc3c(NCCCN(CCCNc3c4ccc(Cl)cc4nc4ccc(OC)cc34)C(=O)C(C)N)c2c1` (centres undefined) is 0%.
